From ChEMBL document CHEMBL1123566, “Synthesis and cardiac electrophysiological activity of 2- and 3-[(substituted phenyl)alkyl]quinuclidines. Structure-activity relationships” (1987)
Where “and” joins values, the source holds several entries; their conditions need not be identical. Equal entries are not always repeated.

Experiments:
Canis familiaris [1] = organism: Canis familiaris; assay: In vitro electrophysiological evaluation in canine cardiac ventricular muscle reported as maximum % change for functional refractory period (FRP) at 0.1-100 uM concentration range; concentration at which it occurred is 100 uM; parameters: species or system Canis lupus familiaris, Muscle tissue
Summary of the method: (§1)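 Canine right ventricle and papillary muscle strips in oxygenated Tyrode's solution, fitted with stimulating and recording electrodes. The extra-stimulus conduction-interval method was adapted for in vitro use. FRP and CT were read from a conduction-interval curve before and after various compound concentrations, and expressed as percent change from control. Compounds were taken from 10 mM deionized-water stock into Tyrode's. Each strip was used once as its own control.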

Canis familiaris [2] = assay: Mean arterial blood pressure was determined by intraduodenal administration of two dosages of 30 mg/kg of compound in anesthetized dogs. Value was reported for experiment 2; format: functional, Canis lupus familiaris
Summary of the method: (§2)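 Anesthetized dogs received two intraduodenal doses, the second cumulative (low dose/high dose). Left ventricular FRP and CT were measured 15, 30 and 45 min after dosing. Heart rate and mean blood pressure were taken during nonpacing intervals. Values are percent change from control. The vehicle was 5% dextrose in water/tragacanth. Activity was defined as ≥12% prolongation of FRP or CT.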

Canis familiaris [3] = assay: Heart rate was determined by intraduodenal administration of two dosages of 30 mg/kg of compound in anesthetized dogs. Value was reported for experiment 1; format: functional, Canis lupus familiaris
Summary of the method: (§3)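 Anesthetized dogs; compound given intraduodenally, generally as two doses, the second a cumulative (high) dose. LV functional refractory period and conduction time measured 15, 30 and 45 min after dosing; heart rate and blood pressure measured during nonpacing intervals. Values are % change from control, given per individual animal. Active if FRP or CT prolonged by ≥12%.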

Canis familiaris [4] = assay: Left ventricular refractory period was determined by intraduodenal administration of 30 mg/kg (high dose) of compound in anesthetized dogs. Value was reported for experiment 1; format: functional, Canis lupus familiaris, Cardiac ventricle; summary of the method: as §2
Canis familiaris [5] = assay: Conduction time was determined by intraduodenal administration of 30 mg/kg (high dose) of compound in anesthetized dogs. Value was reported for experiment 2; format: functional, Canis lupus familiaris; summary of the method: as §3
Canis familiaris [6] = assay: Left ventricular refractory period was determined by intraduodenal administration of 10 mg/kg (low dose) of compound in anesthetized dogs. Value was reported for experiment 2; format: functional, Canis lupus familiaris, Cardiac ventricle; summary of the method: as §2
Canis familiaris [7] = organism: Canis familiaris; assay: In vitro electrophysiological evaluation in canine cardiac Purkinje fibres reported as % change for action potential duration at a concentration of 10 uM; format: functional, Canis lupus familiaris, Purkinje fiber
Summary of the method: (§4)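 Canine cardiac Purkinje fibres, intracellular microelectrode recording, paced at a basic cycle length of 1 s. APD95 and Vmax read simultaneously. Compound: 10 mM stock in deionized water, diluted into Tyrode's solution, tested over the stated concentration range. Each fibre used once as its own control. Result is % change from control, given at 10 µM or as the maximum with its concentration. M = <10% decrease or an increase in Vmax.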

Canis familiaris [8] = assay: Left ventricular refractory period was determined by intraduodenal administration of 10 mg/kg (low dose) of compound in anesthetized dogs. Value was reported for experiment 1; format: functional, Canis lupus familiaris, Cardiac ventricle; summary of the method: as §2
Canis familiaris [9] = organism: Canis familiaris; assay: (§5) In vitro electrophysiological activity in canine cardiac occurred is 10 uM; format: functional, Canis lupus familiaris, Heart
Canis familiaris [10] = organism: Canis familiaris; assay: In vitro electrophysiological evaluation in canine cardiac ventricular muscle reported as maximum % change for conduction time(CT) at 0.1-100 uM concentration range; Minimal (<10% decrease or increase in CT).; format: functional, Canis lupus familiaris, Muscle tissue; summary of the method: as §1
Canis familiaris [11] = assay: Left ventricular refractory period was determined by intraduodenal administration of 30 mg/kg (high dose) of compound in anesthetized dogs. Value was reported for experiment 2; format: functional, Canis lupus familiaris, Cardiac ventricle; summary of the method: as §2
Canis familiaris [12] = organism: Canis familiaris; assay: In vitro electrophysiological evaluation in canine cardiac Purkinje fibres reported as percent change Vmax at 10 uM at concentration range of 1-100 uM.; format: functional; details: Canis lupus familiaris, Purkinje fiber; summary of the method: as §4
Canis familiaris [13] = organism: Canis familiaris; assay: In vitro electrophysiological evaluation in canine cardiac ventricular muscle reported as % change for conduction time(CT) at 10 uM at 0.1-100 uM concentration range; Minimal (<10% decrease or increase in CT).; format: functional, Canis lupus familiaris, Muscle tissue
Canis familiaris [14] = organism: Canis familiaris; assay: In vitro electrophysiological evaluation in canine cardiac occurred is 100 uM; format: functional; details: Canis lupus familiaris; Heart
Canis familiaris [15] = assay: Mean arterial blood pressure was determined by intraduodenal administration of two dosages of 10 mg/kg of compound in anesthetized dogs. Value was reported for experiment 1; format: functional, Canis lupus familiaris; summary of the method: as §2
Canis familiaris [16] = assay: Heart rate was determined by intraduodenal administration of two dosages of 10 mg/kg of compound in anesthetized dogs. Value was reported for experiment 2; format: functional, Canis lupus familiaris; summary of the method: as §3
Canis familiaris [17] = assay: Conduction time was determined by intraduodenal administration of 30 mg/kg (high dose) of compound in anesthetized dogs. Value was reported for experiment 1; format: functional, Canis lupus familiaris; summary of the method: as §3
Canis familiaris [18] = organism: Canis familiaris; assay: as §5; format: functional, Canis lupus familiaris, Heart; remark: listed apart in the source
Canis familiaris [19] = assay: Mean arterial blood pressure was determined by intraduodenal administration of two dosages of 10 mg/kg of compound in anesthetized dogs. Value was reported for experiment 2; format: functional, Canis lupus familiaris; summary of the method: as §2
Canis familiaris [20] = organism: Canis familiaris; assay: In vitro electrophysiological evaluation in canine cardiac Purkinje fibres reported as percent change Vmax at 10 uM at concentration range of 0.1-100 uM; Minimal (<10% decrease or increase in V max).; format: functional, organism-based; details: Canis lupus familiaris, Purkinje fiber; summary of the method: as §4
Canis familiaris [21] = assay: Conduction time was determined by intraduodenal administration of 10 mg/kg (low dose) of compound in anesthetized dogs. Value was reported for experiment 1; format: functional, Canis lupus familiaris; summary of the method: as §3
Canis familiaris [22] = assay: Mean arterial blood pressure was determined by intraduodenal administration of two dosages of 30 mg/kg of compound in anesthetized dogs. Value was reported for experiment 1; format: functional, Canis lupus familiaris; summary of the method: as §2
Canis familiaris [23] = organism: Canis familiaris; assay: In vitro electrophysiological evaluation in canine cardiac ventricular muscle reported as % change for the functional refractory period (FRP) at 10 uM at concentration range of 0.1-100 uM; parameters: species or system Canis lupus familiaris, Muscle tissue; summary of the method: as §1
Canis familiaris [24] = assay: Heart rate was determined by intraduodenal administration of two dosages of 10 mg/kg of compound in anesthetized dogs. Value was reported for experiment 1; format: functional, Canis lupus familiaris; summary of the method: as §3
Canis familiaris [25] = organism: Canis familiaris; assay: In vitro electrophysiological evaluation in canine cardiac Purkinje fibres reported as maximum percent change Vmax concentration range of 0.1-100 uM; Minimal (<10% decrease or increase in V max).; format: functional; details: Canis lupus familiaris; Purkinje fiber; summary of the method: as §4
Canis familiaris [26] = organism: Canis familiaris; assay: In vitro electrophysiological evaluation in canine cardiac Purkinje fibres reported as % change for action potential duration at 10 uM at 0.1-100 uM concentration range; format: functional, Canis lupus familiaris, Purkinje fiber; summary of the method: as §4
Canis familiaris [27] = assay: Heart rate was determined by intraduodenal administration of two dosages of 30 mg/kg of compound in anesthetized dogs. Value was reported for experiment 2; format: functional, Canis lupus familiaris; summary of the method: as §3
Canis familiaris [28] = assay: Conduction time was determined by intraduodenal administration of 10 mg/kg (low dose) of compound in anesthetized dogs. Value was reported for experiment 2; format: functional, Canis lupus familiaris; summary of the method: as §3

CC(=O)C(CC1C(=O)C2CCN1CC2)C(=O)c1ccc([N+](=O)[O-])cc1.Cl (stereo not drawn)
FRP (Canis familiaris [1]): 23% and 30%
Mean blood pressure (Canis familiaris [2]): -30%
HR (Canis familiaris [3]): -14%
LV FRP (Canis familiaris [4]): 13%
CT (Canis familiaris [5]): 11%
LV FRP (Canis familiaris [6]): 16%
APD95 (Canis familiaris [7]): 28%
LV FRP (Canis familiaris [8]): 9%
APD95 (Canis familiaris [9]): 29%
CT (Canis familiaris [10]): <10%
LV FRP (Canis familiaris [11]): 22%
Vmax (Canis familiaris [12]): -18%
CT (Canis familiaris [13]): <10%
Vmax (Canis familiaris [14]): -24%
Mean blood pressure (Canis familiaris [15]): 10%
HR (Canis familiaris [16]): -36%
CT (Canis familiaris [17]): -3%
APD95 (Canis familiaris [18]): 28%
Mean blood pressure (Canis familiaris [19]): -39%
Vmax (Canis familiaris [20]): < 10%
CT (Canis familiaris [21]): -3%
Mean blood pressure (Canis familiaris [22]): 12%
FRP (Canis familiaris [23]): 21% and 28%
HR (Canis familiaris [24]): -11%
Vmax (Canis familiaris [25]): < 10%
APD95 (Canis familiaris [26]): 29%
HR (Canis familiaris [27]): -32%
CT (Canis familiaris [28]): 9%
